{
  "source": "ChEMBL document CHEMBL1240379",
  "about": "“Combined ramR mutation and presence of a Tn1721-associated tet(A) variant in a clinical isolate of Salmonella enterica serovar Hadar resistant to tigecycline” (2010)",
  "key": {"[1]": {"assay": "Antibacterial activity against Salmonella enterica serovar Hadar VA5649 by Etest method", "format": "functional, Salmonella enterica subsp. enterica serovar Hadar"}, "[2]": {"assay": "Antibacterial activity against Salmonella enterica serovar Hadar VA5649 harboring wild type ramR-2313 gene by Etest method", "format": "functional, Salmonella enterica subsp. enterica serovar Hadar"}, "[3]": {"assay": "Antibacterial activity against Salmonella enterica serovar Hadar VA5649 harboring ramR-5649 mutant gene by Etest method", "format": "functional, Salmonella enterica subsp. enterica serovar Hadar"}, "[4]": {"assay": "Antibacterial activity against Salmonella enterica serovar Hadar VA5649 expressing ACYC177 plasmid by Etest method", "format": "functional, Salmonella enterica subsp. enterica serovar Hadar"}, "Escherichia coli [5]": {"test_system": "Escherichia coli", "assay": "Antibacterial activity against Escherichia coli DH10B by Etest method", "format": "functional", "conditions": "K-12 DH10B"}, "Escherichia coli [6]": {"test_system": "Escherichia coli", "assay": "Antibacterial activity against Escherichia coli DH10B harboring Tn1721-tet(A) carrying plasmid by Etest method", "format": "functional", "conditions": "K-12 DH10B"}, "Escherichia coli [7]": {"test_system": "Escherichia coli", "assay": "Antibacterial activity against Escherichia coli DH10B expressing SK2 plasmid by Etest method", "format": "functional", "conditions": "K-12 DH10B"}, "Escherichia coli [8]": {"test_system": "Escherichia coli", "assay": "Antibacterial activity against Escherichia coli DH10B expressing Tn1721-tet(A) carrying plasmid SK2 by Etest method", "format": "functional", "conditions": "K-12 DH10B"}, "[9]": {"assay": "Antibacterial activity against Salmonella enterica serovar Hadar VA5649 by both microdilution assay", "format": "functional, Salmonella enterica subsp. enterica serovar Hadar", "how_it_was_run": "(§1)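 Tigecycline MIC by broth microdilution using a commercial tigecycline panel with freshly prepared Mueller-Hinton II broth less than 12 h old. Susceptible, intermediate or resistant category assigned by EUCAST clinical breakpoints.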"}, "Escherichia coli [10]": {"test_system": "Escherichia coli", "assay": "Antibacterial activity against Escherichia coli DH10B by broth microdilution assay", "format": "functional", "conditions": "K-12 DH10B", "how_it_was_run": "(§2)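 MIC by broth microdilution on a commercial ready-made drug panel, using freshly prepared Mueller-Hinton II broth (under 12 h old). MIC categories interpreted against EUCAST clinical breakpoints (susceptible, intermediate or resistant).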"}, "Escherichia coli [11]": {"test_system": "Escherichia coli", "assay": "Antibacterial activity against Escherichia coli DH10B harboring Tn1721-tet(A) carrying plasmid by broth microdilution assay", "format": "functional", "conditions": "K-12 DH10B", "how_it_was_run": "as §1"}, "Escherichia coli [12]": {"test_system": "Escherichia coli", "assay": "Antibacterial activity against Escherichia coli DH10B expressing SK2 plasmid by broth microdilution assay", "format": "functional", "conditions": "K-12 DH10B", "how_it_was_run": "as §2"}, "Escherichia coli [13]": {"test_system": "Escherichia coli", "assay": "Antibacterial activity against Escherichia coli DH10B expressing Tn1721-tet(A) carrying plasmid SK2 by broth microdilution assay", "format": "functional", "conditions": "K-12 DH10B", "how_it_was_run": "as §1"}, "Salmonella enterica [14]": {"test_system": "Salmonella enterica", "assay": "Antibacterial activity against wild type Salmonella enterica TY2313 by broth microdilution assay", "format": "functional", "how_it_was_run": "as §2"}, "[15]": {"assay": "Antibacterial activity against Salmonella enterica serovar Hadar VA5649 harboring wild type ramR-2313 gene by both microdilution assay", "format": "functional, Salmonella enterica subsp. enterica serovar Hadar", "how_it_was_run": "as §1"}, "[16]": {"assay": "Antibacterial activity against Salmonella enterica serovar Hadar VA5649 harboring ramR-5649 mutant gene by both microdilution assay", "format": "functional, Salmonella enterica subsp. enterica serovar Hadar", "how_it_was_run": "as §1"}, "[17]": {"assay": "Antibacterial activity against Salmonella enterica serovar Hadar VA5649 expressing ACYC177 plasmid by both microdilution assay", "format": "functional, Salmonella enterica subsp. enterica serovar Hadar", "how_it_was_run": "as §1"}, "Salmonella enterica [18]": {"test_system": "Salmonella enterica", "assay": "Antibacterial activity against wild type Salmonella enterica TY2313 by Etest method", "format": "functional"}},
  "data": [
    {"compound": "O=C(O)c1cn(C2CC2)c2cc(N3CCNCC3)c(F)cc2c1=O", "note": "[CIPROFLOXACIN]", "values": [
      {"measurement": "MIC", "setting": "[1]", "result": 1, "unit": "mg/L"},
      {"measurement": "MIC", "setting": "[2]", "result": 0.25, "unit": "mg/L"},
      {"measurement": "MIC", "setting": "[3]", "result": 1, "unit": "mg/L"},
      {"measurement": "MIC", "setting": "[4]", "result": 1, "unit": "mg/L"}
    ]},
    {"compound": "CN(C)c1ccc(O)c2c1C[C@H]1C[C@H]3[C@H](N(C)C)C(O)=C(C(N)=O)C(=O)[C@@]3(O)C(O)=C1C2=O", "note": "[MINOCYCLINE]", "values": [
      {"measurement": "MIC", "setting": "[1]", "result": 32, "unit": "mg/L"},
      {"measurement": "MIC", "setting": "Escherichia coli [5]", "result": 0.75, "unit": "mg/L"},
      {"measurement": "MIC", "setting": "Escherichia coli [6]", "result": 8, "unit": "mg/L"},
      {"measurement": "MIC", "setting": "Escherichia coli [7]", "result": 0.75, "unit": "mg/L"},
      {"measurement": "MIC", "setting": "Escherichia coli [8]", "result": 8, "unit": "mg/L"}
    ]},
    {"compound": "CN(C)c1cc(NC(=O)CNC(C)(C)C)c(O)c2c1C[C@H]1C[C@H]3[C@H](N(C)C)C(O)=C(C(N)=O)C(=O)[C@@]3(O)C(O)=C1C2=O", "note": "[TIGECYCLINE]", "values": [
      {"measurement": "MIC", "setting": "[9]", "result": 16, "unit": "mg/L"},
      {"measurement": "MIC", "setting": "Escherichia coli [10]", "result": 0.065, "unit": "mg/L"},
      {"measurement": "MIC", "setting": "Escherichia coli [11]", "result": 0.25, "unit": "mg/L"},
      {"measurement": "MIC", "setting": "Escherichia coli [12]", "result": 0.065, "unit": "mg/L"},
      {"measurement": "MIC", "setting": "Escherichia coli [13]", "result": 0.25, "unit": "mg/L"},
      {"measurement": "MIC", "setting": "Salmonella enterica [14]", "result": 0.25, "unit": "mg/L"},
      {"measurement": "MIC", "setting": "[15]", "result": 2, "unit": "mg/L"},
      {"measurement": "MIC", "setting": "[16]", "result": 16, "unit": "mg/L"},
      {"measurement": "MIC", "setting": "[17]", "result": 16, "unit": "mg/L"}
    ]},
    {"compound": "O=C(N[C@H](CO)[C@H](O)c1ccc([N+](=O)[O-])cc1)C(Cl)Cl", "note": "[CHLORAMPHENICOL]", "values": [
      {"measurement": "MIC", "setting": "[1]", "result": 8, "unit": "mg/L"},
      {"measurement": "MIC", "setting": "Salmonella enterica [18]", "result": 2, "unit": "mg/L"},
      {"measurement": "MIC", "setting": "[2]", "result": 2, "unit": "mg/L"},
      {"measurement": "MIC", "setting": "[3]", "result": 8, "unit": "mg/L"},
      {"measurement": "MIC", "setting": "[4]", "result": 8, "unit": "mg/L"}
    ]}
  ]
}
